According to ChEMBL document CHEMBL3526062, “Role of human UDP-glucuronosyltransferases in the biotransformation of the triazoloacridinone and imidazoacridinone antitumor agents C-1305 and C-1311: highly selective substrates for UGT1A10” (Drug Metab Dispos, 2012):

Columns and labels:
[1] = Drug metabolism in human liver microsomes assessed as glucuronidation after 60 mins by Michaelis-Menten equation in presence of 3 mM UDP-GlcUA; format: ADME
In short: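 Recombinant UGT membrane protein (5 μg; His-tagged UGT1A levels normalized by anti-His Western blot) or single-donor microsomes (20 μg) incubated with substrate 5–1000 μM and 3 mM UDP-GlcUA in […] pH 7.4, 5 mM MgCl2, 5 mM saccharolactone, 2% DMSO, 60 min, 37°C. Ethanol stop, centrifuged, HPLC-UV. Initial velocities fitted to Michaelis-Menten, Hill or substrate-inhibition models; three determinations.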

[2] = Drug metabolism in human intestinal microsomes assessed as glucuronidation activity at 0.2 mM for 60 mins by ESI-MS analysis in presence of 3 mM UDP-GlcUA; format: ADME, Intestine, Microsome; conditions: 1 h, 200 µM
In short: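 Single-donor liver or intestinal microsomes (20 μg total protein) incubated with 0.2 mM substrate and 3 mM UDP-GlcUA for 60 min at 37°C in Tris-HCl pH 7.4, MgCl2, saccharolactone, 2% DMSO. Ethanol stop, centrifuged, HPLC analysis; triplicates.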

[3] = molecular target: T1, UDP-glucuronosyltransferase 1A3 (Homo sapiens, UniProt P35503); assay: Activity of human recombinant UGT1A3 expressed in baculovirus-infected Sf9 cells assessed as glucuronidation activity per mg of protein at 100 to 200 uM after 60 mins in presence of 3 mM UDP-GlcUA; format: ADME; conditions: sf9, 1 h
T1 sequence (P35503 whole entry): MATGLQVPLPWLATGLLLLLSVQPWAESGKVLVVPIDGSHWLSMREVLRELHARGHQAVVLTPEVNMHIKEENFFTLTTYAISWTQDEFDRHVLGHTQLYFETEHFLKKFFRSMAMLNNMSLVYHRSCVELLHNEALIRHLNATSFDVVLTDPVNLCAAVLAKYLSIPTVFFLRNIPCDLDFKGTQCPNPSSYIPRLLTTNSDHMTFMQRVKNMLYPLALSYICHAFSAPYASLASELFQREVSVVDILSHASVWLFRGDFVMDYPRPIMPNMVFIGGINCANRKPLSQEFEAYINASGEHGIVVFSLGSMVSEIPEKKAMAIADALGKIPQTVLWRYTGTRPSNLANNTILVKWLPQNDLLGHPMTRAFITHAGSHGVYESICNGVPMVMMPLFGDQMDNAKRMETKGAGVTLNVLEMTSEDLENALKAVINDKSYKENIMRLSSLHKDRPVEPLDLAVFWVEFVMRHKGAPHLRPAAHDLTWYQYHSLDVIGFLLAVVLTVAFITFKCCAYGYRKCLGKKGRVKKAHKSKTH
In short: (§1)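 Screening: 5 μg recombinant UGT protein (His-tag levels normalized) in Tris-HCl pH 7.4, 5 mM MgCl2, 5 mM saccharolactone, 2% DMSO to permeabilize membranes. Substrate at 100 or 200 μM, added in water. Started with 3 mM UDP-GlcUA, 60 min at 37°C, stopped with ethanol, then centrifuged. Glucuronide quantified by reversed-phase C18 HPLC against the substrate response; triplicates.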

[4] = molecular target: T2, UDP-glucuronosyltransferase 1A10 (Homo sapiens, UniProt Q9HAW8); assay: Activity of human recombinant UGT1A10 expressed in baculovirus-infected Sf9 cells assessed as metabolite formation at 200 uM after 60 mins by HPLC analysis; format: ADME; conditions: sf9, 1 h
T2 sequence (Q9HAW8 whole entry): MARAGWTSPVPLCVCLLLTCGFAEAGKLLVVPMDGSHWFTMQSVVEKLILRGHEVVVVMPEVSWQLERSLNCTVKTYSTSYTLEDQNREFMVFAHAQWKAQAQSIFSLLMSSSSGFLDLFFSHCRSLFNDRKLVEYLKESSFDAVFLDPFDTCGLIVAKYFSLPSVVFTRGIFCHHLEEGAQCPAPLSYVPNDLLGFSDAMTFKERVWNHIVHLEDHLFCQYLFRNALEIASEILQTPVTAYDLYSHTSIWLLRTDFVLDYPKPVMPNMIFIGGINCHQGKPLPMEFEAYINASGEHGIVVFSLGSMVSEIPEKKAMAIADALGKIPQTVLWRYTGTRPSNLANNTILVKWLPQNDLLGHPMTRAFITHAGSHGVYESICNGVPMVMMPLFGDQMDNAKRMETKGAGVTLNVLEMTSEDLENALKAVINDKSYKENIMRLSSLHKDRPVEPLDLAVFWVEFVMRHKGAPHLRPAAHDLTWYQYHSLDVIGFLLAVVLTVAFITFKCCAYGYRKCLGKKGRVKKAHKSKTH
In short: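 Protein (5 μg UGT1A10 or microsomal) incubated with 0.2 mM substrate and 3 mM UDP-GlcUA, 60 min. HPLC on C18 at 25°C with a 15–80% methanol gradient in 0.05 M ammonium formate pH 3.4 at 1 ml/min. ESI positive-ion MS and UV/Vis spectra taken from the peaks. Glucuronide confirmed by 60 min further treatment with 1000 U E. coli β-glucuronidase.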

[5] = molecular target: T3, UDP-glucuronosyltransferase 1A9 (Homo sapiens, UniProt O60656); assay: Activity of human recombinant UGT1A9 expressed in baculovirus-infected Sf9 cells assessed as glucuronidation activity per mg of protein at 100 to 200 uM after 60 mins in presence of 3 mM UDP-GlcUA; format: ADME; conditions: sf9, 1 h; in short: as §1
T3 sequence (O60656 whole entry): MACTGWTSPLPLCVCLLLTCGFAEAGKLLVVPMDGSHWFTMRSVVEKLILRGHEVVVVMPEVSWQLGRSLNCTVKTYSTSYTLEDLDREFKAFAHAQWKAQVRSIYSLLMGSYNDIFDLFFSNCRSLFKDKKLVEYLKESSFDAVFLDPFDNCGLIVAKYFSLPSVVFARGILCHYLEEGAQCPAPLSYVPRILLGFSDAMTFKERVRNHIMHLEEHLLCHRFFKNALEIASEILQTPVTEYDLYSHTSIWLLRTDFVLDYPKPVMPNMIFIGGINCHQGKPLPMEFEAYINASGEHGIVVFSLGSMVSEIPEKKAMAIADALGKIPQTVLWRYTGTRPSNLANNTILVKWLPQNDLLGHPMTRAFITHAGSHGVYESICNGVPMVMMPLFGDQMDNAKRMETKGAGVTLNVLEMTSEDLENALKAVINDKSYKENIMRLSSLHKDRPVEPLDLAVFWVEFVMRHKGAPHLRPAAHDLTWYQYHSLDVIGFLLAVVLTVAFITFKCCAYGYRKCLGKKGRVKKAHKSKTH

Structure (SMILES) | Km at 1 h [1] [µM] | Drug metabolism [2] | Drug metabolism [3] [nmol/min/mg] | Drug metabolism [4] | Drug metabolism [5] [nmol/min/mg]
CN(C)CCCNc1ccc2nnn3c4ccc(O)cc4c(=O)c1c23 | 71.3 | metabolite_detected | < 0.1 | metabolite_detected | 0.2
CCN(CC)CCNc1ccc2ncn3c4ccc(O)cc4c(=O)c1c23 [C-1311] | 39.3 | metabolite_detected | < 0.1 | metabolite_detected | 0.2
